Most compounds without a hit are left out; they make up all but 1.6% or so of the library.
Wee1 stabilizer: human Wee1 degradation inhibition, primary screen | AID 1321 | reporter increase, % at 5 µM | P30291 | HeLa Luc-Wee1K328M stability, luciferase luminescence; 100% = proteasome inhibitor MG132 effect | 220,000 tested, 1.2% active;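 active means activation above the mean of all tested compounds plus 3 SD, set per screening run, cut at about 8.8% in these data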;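 further: cells exposed to compound for 20 h before luminescence read; 0% = DMSO alone and 100% = MG132 at 30 µM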
L929 necroptosis: L929 zVAD cell death inhibition | L929 zVAD necroptosis rescue, ATP luminescence, 24 h; with zVAD 60 µM | viability rescue, % at 10 µM | 220,000 tested, 0.38% active;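 active means activation, scaled between plate controls, above about 75%, limit read from the data; inactive means activation under that limit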;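 further: 0% = zVAD with DMSO and 100% = DMSO alone without zVAD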
Pf gamet viab: kills late stage P. falciparum gametocytes; inhibition, % at 10.9 µM; P. falciparum stage V gametocytes, ATP luminescence, 24 h; AID 743093; 150,000 tested, 0.065% active;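 active means inhibition above the mean plus 3 SD of compounds within the control limits, set per campaign, cut at about 38% in these data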;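 further: 0% = DMSO wells and 100% = medium only without gametocytes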
MDM2 E3 inh: inhibitors of human Mdm2 E3 ubiquitin ligase; cell-based MDM2 ubiquitination luciferase reporter, 2 h; 0 = plate control, 100 = twice control, blank-subtracted; signal enhancement, % at 5 µM; 210,000 tested, 0.11% active; AID 1230;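 active means signal enhancement of 30% or more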;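 further: luminescence tracks abundance of the self-degrading MDM2-luciferase fusion protein; higher signal means inhibition of MDM2 E3 ligase activity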
Target sequence (Q00987 whole entry, looked up, the tested form may be a part): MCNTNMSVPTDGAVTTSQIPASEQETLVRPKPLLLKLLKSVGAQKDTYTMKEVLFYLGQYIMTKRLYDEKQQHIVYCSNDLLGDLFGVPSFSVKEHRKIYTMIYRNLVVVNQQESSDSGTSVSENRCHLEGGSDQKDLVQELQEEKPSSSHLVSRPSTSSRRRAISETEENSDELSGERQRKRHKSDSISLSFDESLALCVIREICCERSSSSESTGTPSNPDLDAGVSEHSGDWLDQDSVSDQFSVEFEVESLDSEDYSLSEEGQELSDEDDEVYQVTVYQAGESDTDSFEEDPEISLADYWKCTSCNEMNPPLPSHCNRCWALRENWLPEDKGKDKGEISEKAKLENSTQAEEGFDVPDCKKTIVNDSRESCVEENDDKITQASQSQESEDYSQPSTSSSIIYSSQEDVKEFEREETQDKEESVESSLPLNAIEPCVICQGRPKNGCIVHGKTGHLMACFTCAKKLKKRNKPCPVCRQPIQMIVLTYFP
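System: stable MDM2–luciferase fusion reporter cells / Input: 2000 cells seeded into each well / Schedule: 4 h settle plus 2 h compound, 37 °C / Compound: single-point 5 µM / Buffer or medium: cells held in DMEM / Benchmarks: control and blank well means / Evaluation: percent signal gain over controls, blank-subtracted / Measured by: luciferase luminescence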
TNF necrop inh: TNF-alpha cell death inhibition in Jurkat FADD-/- cells; Jurkat FADD-/- TNF necroptosis rescue, ATP luminescence, 24 h; 0 = TNF only, 100 = no-TNF cells; activation (protection from cell death), % at 10 µM; 220,000 tested, 0.068% active;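 active means activation, meaning protection from cell death, of at least 50% relative to plate controls; inactive means activation below 50%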;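 further: necroptosis triggered by 40 ng/mL TNF-alpha added together with compound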
zVAD death conf: confirmed blocker of zVAD induced death in L929 cells; shares compounds with L929 necroptosis; L929 zVAD-induced necroptosis rescue, ATP luminescence, 24 h; activation (protection from necroptosis), % at 10 µM; 760 tested, 16% active; AID 463117;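 active means mean protection from necroptosis of at least 50% over duplicate tests; inactive means mean protection below 50%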;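 further: 0% = cells with zVAD alone and 100% = vehicle cells without zVAD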
An asterisk follows results filed as active; · = no result given.

SMILES | Wee1 stabilizer | L929 necroptosis | Pf gamet viab | MDM2 E3 inh | TNF necrop inh | zVAD death conf
Cc1cc(C(=O)Cn2nc(C(=O)O)c3ccccc3c2=O)c(C)n1CCc1ccc(Cl)cc1 | 0 | 78* | 19 | -4 | -4 | 8
C/C(=N\Nc1nc2ccccc2[nH]1)c1ccc([N+](=O)[O-])cc1 | -1 | -1 | 13 | · | -6 | ·
CCCC(C)NC(=O)COC(=O)c1ccccc1SCC(=O)NC(C)CCC (centres undefined) | 0 | 1 | · | 1 | 3 | ·
C[C@H](NC(=O)c1nc[nH]c1C(=O)N[C@@H](CCCCNC(=O)OC(C)(C)C)C(=O)OC(C)(C)C)C(=O)OCc1ccccc1 | · | · | 13 | · | · | ·
Cc1ccc(NC(=O)c2cccc(OCc3c(C)noc3C)c2)cc1 | 0 | 79* | · | -12 | -2 | 10
O=C(Nc1ccc2c(c1)OCO2)Nc1ccc(Br)cn1 | 1 | 79* | 8 | -4 | 8 | 1
COc1ccc(NC(=S)N2CCC(c3nc4ccccc4[nH]3)CC2)c(OC)c1 | 3 | 2 | · | -11 | -6 | ·
O=C(NC1CCCC1)c1cc(Cl)ccc1[N+](=O)[O-] | -1 | 0 | · | 5 | 1 | ·
O=C(Nc1ccc2c(c1)nc1n2CCOC1)c1ccccc1 | 4 | 1 | 2 | -12 | 0 | ·
Cc1ccc2c(c1)C(=C(C#N)C#N)C(=O)N2CCN1CCCCC1 | -4 | 90* | -20 | 3 | 6 | 39
CCC(=O)Nc1nc2ccc3sc(C)nc3c2s1 | -3 | 79* | -27 | -34 | -4 | 8
O=c1[nH]c2ccccc2nc1/C=C/c1ccccc1 | -2 | 78* | 0 | -9 | 1 | 29
COc1ccc(N2CC(C(=O)N/N=C/c3ccc(C)cc3)CC2=O)cc1 (centres undefined) | 2 | -2 | 3 | -3 | -6 | ·
O=C(Nc1ccc2c(c1)OCCO2)c1ccc(Br)cc1 | · | · | -8 | · | · | ·
COc1cc(NC(=S)Nc2ccccn2)c(OC)cc1Cl | -2 | 79* | 12 | 1 | 1 | 7
CCCNC(=O)c1c(N)n(-c2cccc(OC)c2)c2nc3ccccc3nc12 | 0 | 77* | 12 | -16 | -5 | 12
CC1(C)CC(=O)C2=C(C1)Oc1nc3ccccc3cc1C2C(C#N)C#N (centres undefined) | 0 | 90* | 13 | 6 | -12 | 2
Cc1ccc(S(=O)(=O)NCC(=O)N(c2ccccc2)C(C(=O)NCc2ccccc2)c2ccco2)cc1 (centres undefined) | 1 | 0 | -14 | 1 | 2 | ·
O=C(Cc1ccccc1)Nc1ccccc1N1CCCC1 | -3 | -1 | -10 | -3 | -2 | ·
O=[N+]([O-])c1ccc(-c2nn(-c3ccccc3)cc2/C=N/n2c(-c3ccncc3)n[nH]c2=S)cc1 | -1 | 0 | -5 | -3 | -2 | ·
COc1ccc(N=Cc2c(O)[nH]c3ccccc23)cc1 | 0 | 77* | -1 | -21 | -2 | 76*
Clc1ncc(CSc2ccccc2)s1 | -2 | 91* | 17 | -12 | 18 | 50
COc1ccc(NC(=O)Nc2nccs2)cc1 | -1 | 22 | -4 | -7 | -3 | ·
COc1ccc(-n2cnnc2SCC(=O)Nc2cc(C(C)(C)C)nn2-c2ccccc2)cc1 | -1 | 85* | 1 | -10 | 17 | 81*
Cc1ccc(NC(=O)COC(=O)c2ccc3c(c2)NC(=O)C2CCCN32)cc1C (centres undefined) | -2 | 90* | -11 | 1 | -4 | 61*
O=C(CCC(=O)N1CCN(C(=O)c2ccco2)CC1)c1ccc(F)cc1 | 4 | 76* | 5 | -15 | 0 | 2
O=C(COC(=O)c1ccc(O)cc1)Nc1ccc(OC(F)F)cc1 | -1 | 77* | 16 | -7 | 2 | 36
Cn1c(CNc2ccc(F)cc2)nnc1SCC(=O)NNC(=O)Cc1ccccc1 | -2 | -1 | 20 | -1 | 1 | ·

Compound activity as filed in PubChem.
